A selection: hits, their analogues and other compounds. The true share with any hit is near 5.7%.
Mdm2 MdmX PPI = human Mdm2/MdmX binding inhibition. O15151+Q00987. AID 485346. 330,000 compounds, 3% hits. SaOS-2 split-luciferase Mdm2/MdmX complementation, luminescence. inhibition, % at 8 µM;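 active = inhibition of at least 50% at 8 µM in the primary screen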
Target sequence (O15151 whole entry, looked up): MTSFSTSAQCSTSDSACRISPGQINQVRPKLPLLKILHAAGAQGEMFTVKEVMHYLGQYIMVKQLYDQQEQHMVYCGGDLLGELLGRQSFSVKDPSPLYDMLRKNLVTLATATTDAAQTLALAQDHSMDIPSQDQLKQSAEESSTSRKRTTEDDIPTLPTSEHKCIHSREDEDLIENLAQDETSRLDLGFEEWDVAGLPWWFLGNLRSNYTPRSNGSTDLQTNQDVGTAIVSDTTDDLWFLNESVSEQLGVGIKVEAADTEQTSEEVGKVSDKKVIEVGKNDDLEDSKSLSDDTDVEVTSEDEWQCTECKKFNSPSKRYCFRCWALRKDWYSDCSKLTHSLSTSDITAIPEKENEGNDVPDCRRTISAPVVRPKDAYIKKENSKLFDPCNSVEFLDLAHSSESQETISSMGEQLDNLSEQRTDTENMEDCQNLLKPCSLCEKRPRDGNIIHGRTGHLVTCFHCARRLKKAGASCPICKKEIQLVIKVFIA
Target sequence (Q00987 whole entry, looked up): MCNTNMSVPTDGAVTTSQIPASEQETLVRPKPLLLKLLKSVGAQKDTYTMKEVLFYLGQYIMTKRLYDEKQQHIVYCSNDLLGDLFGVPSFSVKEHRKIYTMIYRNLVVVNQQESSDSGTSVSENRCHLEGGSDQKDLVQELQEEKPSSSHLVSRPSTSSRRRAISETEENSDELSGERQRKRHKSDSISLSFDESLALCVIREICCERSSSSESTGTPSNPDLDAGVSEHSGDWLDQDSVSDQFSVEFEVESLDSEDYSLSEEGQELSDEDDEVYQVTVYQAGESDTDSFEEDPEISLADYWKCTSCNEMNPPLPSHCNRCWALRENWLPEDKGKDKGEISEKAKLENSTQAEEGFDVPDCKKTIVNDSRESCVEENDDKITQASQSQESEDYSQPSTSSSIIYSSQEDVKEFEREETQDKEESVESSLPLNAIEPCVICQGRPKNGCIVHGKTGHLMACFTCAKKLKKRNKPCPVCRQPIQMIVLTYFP
Calb FLC = affects C. albicans growth with fluconazole; C. albicans CaCi-2 (fluconazole-resistant clinical isolate) + fluconazole, Alamar Blue growth, 48 h; growth inhibition, % (no concentration beside the values); 300,000 compounds, 0.57% hits; AID 1979;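 active = growth inhibition above about 58% in most replicates, limit read from the data, passing the limit was not always enough; inconclusive = exactly half the replicates above a set limit; inactive = most replicates below a set limit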;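 also: all wells also contain fluconazole at 8 µg/ml as a sub-toxic cotreatment; 0% = median of DMSO wells and 100% = median of geldanamycin control wells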
Beta apoptosis = blocks beta cell apoptosis; INS-1E cytokine-induced death, ATP luminescence, 48 h; percent of positive-control rescue, neutral wells zero; protection from apoptosis, % (concentration not given with the values); 300,000 compounds, 0.8% hits;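 active = Every replicate reaches about 75%, or at least half do and their mean reaches it too, limit read from the data; inconclusive = At least half of replicates reach the limit but their mean does not; inactive = Under half of replicates reach the limit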;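 also: 0% = cytokine-treated negative control wells and 100% = positive control rescue; higher means more ATP so stronger rescue from cytokine killing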
SKKanGAS inh = blocks kanamycin growth of S. pyogenes SKKanGAS strain. inhibition, % at 7.5 µM. AID 1662. 300,000 compounds, 1.3% hits. BacTiter-Glo, 6 h;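 active = mean replicate score, as percent of positive control median, at least 50; inconclusive = mean below 50 but one replicate at or above 50; inactive = mean and every replicate below 50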;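 also: strain carries kanamycin resistance gene driven by streptokinase promoter and grows in 40 µg/ml kanamycin; loss of luminescence reflects streptokinase promoter inhibition or plain growth inhibition; 0% = median of DMSO wells and 100% = positive control at its reference dose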
CSC inhib = blocks cancer stem cells. cancer stem cell-like cells viability, luminescence. inhibition, % at 7.5 µM. 300,000 compounds, 1.1% hits. AID 2717; in the data active = inhibition above about 75%; inconclusive = no clear call, values can overlap the other calls; tested in HMLE shEcad cells
T cruzi inh = T. cruzi replication inhibition | T. cruzi beta-gal in NIH3T3, luminescence, 90 h | inhibition, % (no concentration beside the values) | 300,000 compounds, 1.4% hits | AID 1885;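 active = mean inhibition across valid replicates above about 55%, limit read from the data; inconclusive = mean below that limit but half or more replicates reach it; inactive = mean below it, under half of replicates reach it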;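 also: signal also drops with host cell toxicity which is not excluded here; 0% = plate median of DMSO wells and 100% = zero luminescence signal; higher percent means less beta-gal luminescence so fewer parasites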
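System – NIH/3T3 host cells with β-galactosidase reporter T. cruzi · Doses – single 50 nL compound addition per well in DMSO · Reagent – 5000 T. cruzi trypomastigotes/well · Medium – Low-serum DMEM with 2% FBS · Timing – ≥90 h infection period, 3 h prior cell attachment · Evaluation – parasite load inhibition, % · Technique – GalScreen luminescence, 60 min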
Mdm2 MdmX conf = confirmation of human Mdm2/MdmX interaction inhibitors | shares compounds with Mdm2 MdmX PPI | Mdm2-MdmX binding, luminescent assay | inhibition, % at 8 µM | 10,000 compounds, 55% hits | AID 489028; in the data active = inhibition above about 40%
FLuc counter = inhibits full-length luciferase, flagging false Mdm2/MdmX hits | shares compounds with Mdm2 MdmX PPI | SaOS-2 full-length luciferase counterscreen, luminescence | inhibition, % at 8 µM | 6,200 compounds, 77% hits | AID 504607;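 active = mean inhibition at 8 µM reaching about 37%, which flags the compound as non-specific, limit read from the data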;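 also: p53-null SaOS-2 cells with luciferase driven by a doxycycline-inducible promoter; compound on cells about two nights before reading with doxycycline added after day one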
Numbers without * were called inactive; ? = inconclusive; . = no result given.

SMILES | Mdm2 MdmX PPI | Calb FLC | Beta apoptosis | SKKanGAS inh | CSC inhib | T cruzi inh | Mdm2 MdmX conf | FLuc counter
COC(=O)C1=C(C)N(c2cc(Cl)cc(Cl)c2)C(=O)C1 | 45 | 28 | 0 | 5 | 9 | -8 | . | .
CC1(NC(=S)N(CCO)CCO)CCS(=O)(=O)C1 (stereo not given) | 6 | -3 | -11 | -1 | -8 | -11 | . | .
CN1CCCC(CC2c3ccccc3Sc3ccccc32)C1 (stereo not given) | 59* | . | . | . | 9 | . | 39 | 65*
Cc1cc(C)cc(Nc2cc(=O)n(C3CCCCC3)c(=O)[nH]2)c1 | 51* | -13 | -1 | 7 | 47 | 5 | 15 | .
CCOC(=O)C1=C(C)N=C2c3ccccc3C(=O)C2C1c1ccc(Cl)cc1 (stereo not given) | 51* | -1 | -13 | 18 | 25 | 61* | 24 | .
CC(=O)NC(c1cc(Cl)c2cccnc2c1O)C(C)C (stereo not given) | 66* | . | 103* | . | 42 | . | 43* | 37*
Cc1ccc(-n2cc(CN3CCC(CO)(Cc4cccc(C(F)(F)F)c4)CC3)cn2)cc1 | 84* | 7 | 11 | 0 | 61 | 61* | 48* | 69*
Cc1cc(C)cc(CC(Cc2nc3ccccc3[nH]2)c2nc3ccccc3[nH]2)c1 (stereo not given) | 91* | 3 | 46 | 57* | 182* | 45 | 24 | .
COc1ccc(/C(N)=N/OC(=O)c2c(-c3ccccc3Cl)noc2C)cc1OC | 100* | -3 | 7 | -7 | 25 | 57* | 96* | 96*
COc1ccc(C(=O)Nc2cccc(NC(=O)c3ccc(OC)c(OC)c3)n2)cc1OC | 55* | -8 | 14 | 1 | 20 | -40 | 49* | 89*
COc1ccccc1CCNC(=O)C1CCC(=O)N(C2CCCCCC2)C1 (stereo not given) | 5 | -23 | 2 | 7 | -16 | 7 | . | .
Cc1cc(Oc2ccc(-c3nnc(-c4ccccc4)o3)cc2[N+](=O)[O-])ccc1Cl | 75* | 2 | 1 | -4 | -10 | 37 | 2 | .
Cc1cc(NC(=O)CC2CCCC2)ccc1Br | -2 | -2 | 0 | 10 | -7 | -9 | . | .
CCNc1nc(NC(C)CC)nc(Oc2ccc(OCC)nn2)n1 (stereo not given) | 54* | 9 | 3 | 4 | 7 | -11 | 4 | .
Cc1cccc(NC(=O)c2ccc(C3SCC(=O)N3CCc3ccccc3)cc2)c1 (stereo not given) | 54* | -4 | 37 | 16 | 0 | -3 | 25 | .
Cc1nc(SCC(=O)Nc2ccc3c(c2)OCCO3)c2oc3ccccc3c2n1 | 20 | 8 | 4 | 14 | 10 | 15 | . | .
COc1ccc(OC)c(/C=N/NC(=O)CSc2cc(C)nc3c(OC)cccc23)c1 | -13 | 2 | -4 | -3 | -6 | 20 | . | .
CCOCCN1CCN(C2c3ccccc3CSc3ccccc32)CC1 (stereo not given) | 23 | 0 | -6 | -5 | 30 | 32 | . | .
COc1ccc(C(CNC(=O)c2oc3cc(C)c(Cl)cc3c2C)N2CCCCC2)cc1 (stereo not given) | 82* | -4 | -3 | -14 | 11 | -13 | 36 | .
CCc1nn(CC(=O)NC2CCN(Cc3ccccc3)CC2)c(=O)c2cc3cc(F)ccc3n12 | 58* | -2 | 3 | 6 | 5 | 8 | 20 | .
COc1ccc(C(=O)/C=C/c2cccs2)c(OC(=O)N2CCOCC2)c1 | -6 | 2 | -7 | -16 | -2 | 4 | . | .
N#CC1=C(N)Oc2cc(N)ccc2C1c1ccccc1F (stereo not given) | 56* | -3 | 6 | 6 | 48 | 0 | 52* | 67*
Cc1cc(NC(=O)C(C)Sc2nc(-c3cccs3)nc3ccccc23)no1 (stereo not given) | 84* | . | . | . | . | . | 52* | 68*
COc1cc(/C=N/NS(=O)(=O)c2ccc(C)cc2)ccc1OCc1cccc(C(=O)O)c1 | 49 | 2 | -4 | 11 | . | 1 | . | .
O=C(CSc1nnc(COc2ccccc2)o1)N1CCOCC1 | -13 | -1 | -3 | 15 | -20 | 1 | . | .
